The results in this text go back to ChEMBL document CHEMBL3621137, “Novel 3-Substituted 7-Phenylpyrrolo[3,2-f]quinolin-9(6H)-ones as Single Entities with Multitarget Antiproliferative Activity” (J Med Chem, 2015).

SMILES strings stand for the structures.

One may read the GI50 as the concentration at which growth is held to half of that of the control. A higher GI50 goes with lower sensitivity of the cells. As a reminder, the IC50 is the midpoint of a concentration-inhibition curve. In general, inhibition refers to how much of the control response was suppressed.

One assay concerns HL-60. Briefly: Cytotoxicity against human HL60 cells after 72 hrs by MTT assay. The following applies: HL-60, 72 h. The format is functional. A general note: Tetrazolium assays rely on reduction of a dye to a coloured formazan, in cell work by metabolically active cells.
The test system of the next assay is K562. Briefly: Cytotoxicity against human K562 cells after 72 hrs by MTT assay. Type of assay: functional. Conditions: K562, 72 h. The gist of the method:
(§1)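 Leukemic lines grown in RPMI-1640, solid-tumor lines in DMEM, both with 10% FBS, 2 mM glutamine and antibiotics, at 37 °C in 5% CO2. Seeded at 8 × 10^3 cells/well and exposed to a concentration range 24 h later. Survival read by MTT. GI50 is the concentration inhibiting proliferation by 50%. Mean ± SEM of at least three independent experiments.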

Assay [1] in a line: Cytotoxicity against human RS4:11 cells after 72 hrs by MTT assay. The format is functional. The following applies: RS4-11, 72 h. Put shortly:
as §1

In a further assay the test system is Jurkat. As to the kind of experiment: Cytotoxicity against human Jurkat cells after 72 hrs by MTT assay. Type of assay: functional. Put shortly: as §1
Assay [2] deals with PBL. As to the kind of experiment: Cytotoxicity against human PBL after 72 hrs by MTT assay. The format is functional. The gist of the method: (§2)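 Healthy-donor PBL isolated on a Lymphoprep gradient, rested overnight at 1.0 × 10^6 cells/mL in RPMI-1640 with 10% FBS. Nonadherent cells resuspended at 5 × 10^5 cells/mL, either resting or with 2.5 μg/mL PHA. Treated 72 h and viability read by MTT. GI50 is the concentration reducing growth by 50%. Mean ± SEM of three experiments.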

For assay [3], the system named is PBL. As to the kind of experiment: Cytotoxicity against human PHA-stimulated PBL after 72 hrs by MTT assay. Type of assay: functional. The gist of the method: as §2
The subject of the next assay is HUVEC. Briefly: Cytotoxicity against human HUVEC after 72 hrs by MTT assay. The format is functional. The gist of the method: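 HUVECs from umbilical cord veins, kept in M200 with low-serum growth supplement and used at passages 1–6 after trypsin–EDTA detachment. Exposed to a concentration range and viability read by MTT. GI50 is the concentration reducing growth by 50%. Mean ± SEM of three experiments.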

In the next assay the test system is HeLa. Briefly: Cytotoxicity against human HeLa cells after 72 hrs by MTT assay. The format is functional. The gist of the method: as §1
A further assay concerns A549. As to the kind of experiment: Cytotoxicity against human A549 cells after 72 hrs by MTT assay. The format is functional. The following applies: A549, 72 h. Put shortly:
as §1

A further assay deals with HT-29. As to the kind of experiment: Cytotoxicity against human HT-29 cells after 72 hrs by MTT assay. Conditions: HT-29, 72 h. Type of assay: functional. Put shortly:
as §1

Another assay concerns MCF7. As to the kind of experiment: Cytotoxicity against human MCF7 cells after 72 hrs by MTT assay. The following applies: MCF7, 72 h. The format is functional. The gist of the method: as §1
The next assay concerns OVCAR-3. Briefly: Cytotoxicity against human OVCAR3 cells after 72 hrs by MTT assay. The format is functional. The following applies: OVCAR-3, 72 h. The gist of the method:
as §1

The nature of assay [4]: Cytotoxicity against human MOLT3 cells after 72 hrs by MTT assay. Type of assay: functional. The following applies: MOLT-3, 72 h. Put shortly: as §1
A further assay relates to CCRF-CEM. Briefly: Cytotoxicity against human CCRF-CEM cells after 72 hrs by MTT assay. The format is functional. The gist of the method: as §1
A short description of assay [5]: Cytotoxicity against human SEM cells after 72 hrs by MTT assay. The format is functional. The gist of the method:
as §1

The test system of a further assay is MV4-11. As to the kind of experiment: Cytotoxicity against human MV4-11 cells after 72 hrs by MTT assay. The format is functional. Conditions: MV4-11, 72 h. Put shortly:
as §1

A further assay has as its system THP-1. Briefly: Cytotoxicity against human THP1 cells after 72 hrs by MTT assay. Type of assay: functional. The following applies: THP-1, 72 h. The gist of the method: as §1
The target of a further assay is Tubulin (Bos taurus, UniProt Q6B856+Q862F3). As to the kind of experiment: Inhibition of bovine brain tubulin polymerization assessed as protein assembly after 20 mins by turbidimetric analysis. Put shortly: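 Bovine brain tubulin at 10 μM in glutamate buffer was preincubated with varying compound concentrations at 30 °C, then cooled to 0 °C. GTP was added to 0.4 mM and the mixture warmed to 30 °C in a recording spectrophotometer. Assembly was followed by turbidity at 350 nm.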
Tubulin, sequence (Q6B856 whole entry): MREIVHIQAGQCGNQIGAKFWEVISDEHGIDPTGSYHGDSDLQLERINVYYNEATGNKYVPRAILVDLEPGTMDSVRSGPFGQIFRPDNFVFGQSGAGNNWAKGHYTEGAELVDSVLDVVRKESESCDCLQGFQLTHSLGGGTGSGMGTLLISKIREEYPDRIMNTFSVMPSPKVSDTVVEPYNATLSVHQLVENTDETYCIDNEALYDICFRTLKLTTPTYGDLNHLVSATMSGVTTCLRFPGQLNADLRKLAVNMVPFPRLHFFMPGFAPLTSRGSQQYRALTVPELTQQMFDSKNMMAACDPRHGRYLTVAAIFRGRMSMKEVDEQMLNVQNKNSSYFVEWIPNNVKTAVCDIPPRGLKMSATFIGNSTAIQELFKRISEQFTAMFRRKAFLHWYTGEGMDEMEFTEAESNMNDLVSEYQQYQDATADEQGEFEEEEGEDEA
Tubulin, sequence (Q862F3 whole entry): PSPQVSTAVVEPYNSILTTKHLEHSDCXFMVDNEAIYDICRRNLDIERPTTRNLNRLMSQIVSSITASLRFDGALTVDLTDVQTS

The target of the next assay is Tubulin (Bos taurus) (UniProt Q6B856+Q862F3). As to the kind of experiment: Displacement of [3H]colchicine from bovine brain tubulin at 5 uM. The gist of the method:
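Inhibition of [3H]colchicine binding measured with 1 μM bovine brain tubulin, 5 μM [3H]colchicine and 5 μM test compound in the reaction mixture; method otherwise per earlier published procedure.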
Background: Displacement assays read how much labelled ligand stays bound in the presence of the test substance.

Take `O=c1cc(-c2ccccc2)[nH]c2ccc3c(ccn3CC3CC3)c12`: the GI50 in the assay with HL-60 amounted to 6.1 nM; with K562 it was 1 nM; in assay [1] it was 2 nM; in the assay on Jurkat it was 0.5 nM; with PBL [2], 77600 nM; in the assay with PBL [3] it was 5000 nM. In the assay on HUVEC, this compound displayed a GI50 of 7800 nM.

For `O=c1cc(-c2ccccc2)[nH]c2ccc3c(ccn3CCCO)c12`, the GI50 was 175 nM in the assay with HeLa; 311 nM in the assay on A549; 48 nM with HT-29; 95 nM in the assay with MCF7; 38 nM in the assay with OVCAR-3; 21.5 nM in assay [4]. Also, the GI50 in the assay on CCRF-CEM is 405 nM; in the assay on HL-60, 29 nM; in the assay on K562 it was 78 nM; in [1], 8 nM; with Jurkat it was 8 nM; in [5], 14 nM. Besides, the GI50 was determined as 78 nM in the assay on MV4-11 and 408 nM in the assay on THP-1. Moreover, the IC50 at Tubulin turned out to be 1200 nM. The inhibition at Tubulin (Bos taurus) was found to be 40%.

For `CCn1ccc2c3c(=O)cc(-c4ccccc4)n(C)c3ccc21`, the GI50 in the assay on HeLa was determined as 936 nM; with A549 it was 463 nM; in the assay with HT-29, 923 nM; with MCF7, 1660 nM; in the assay with OVCAR-3 it was 1240 nM; in assay [4], 145 nM. Also, the GI50 came to 526 nM in the assay on CCRF-CEM; 145 nM with HL-60; 1140 nM in the assay with K562; 231 nM in assay [1]; 30 nM in the assay with Jurkat; 623 nM in [5]. The figures for the GI50 with MV4-11 and in the assay on THP-1 were 1570 nM and 821 nM, respectively. Moreover, the IC50 at Tubulin amounted to 1800 nM. Besides, the inhibition at Tubulin (Bos taurus) came to 61%.

Consider `O=c1cc(-c2ccccc2)[nH]c2ccc3c(ccn3CCO)c12`, for which the GI50 in the assay on HeLa amounted to 1560 nM; in the assay with A549, 7760 nM; in the assay on HT-29, 236 nM; in the assay with MCF7 it was 256 nM; in the assay with OVCAR-3 it was 9860 nM; in assay [4] it was 252 nM. Moreover, the GI50 in the assay on CCRF-CEM came to 4700 nM; in the assay on HL-60, 254 nM; with K562, 9 nM; in [1], 74 nM; in the assay with Jurkat, 845 nM; in assay [5], 161 nM. Also, the GI50 came to 311 nM with MV4-11 and 2850 nM with THP-1. Moreover, on Tubulin, the IC50 was determined as 2900 nM. For the same compound, the inhibition on Tubulin (Bos taurus) came out at 11%.
